Calls of active or inactive are those of the source. The rule behind the calls is not given here.
Key:
Leishmania donovani [1] = test: Antimicrobial activity against axenically grown Leishmania donovani amastigotes; assay type: functional, organism-based
RAW264.7 = test: Cytotoxicity against mouse RAW264.7 cells after 72 hrs by MTS assay; assay type: cell-based; settings: RAW264.7, 72 h
Method in brief: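 RAW 264.7 murine macrophage line was plated at 1 × 10^4 cells per well in supplemented DMEM. Cells received a graded compound series for 72 h at 37 °C, 5% CO2, with a maximum of 1% DMSO. Viability was measured by MTS with PMS coupling at OD 490 nm, as percent of untreated control. The IC50 was the concentration reducing OD by half, given as mean ± SEM, N = 1–4.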

Leishmania donovani [2] = test: Antimicrobial activity against SSG-resistant Leishmania donovani 39 amastigote infected in mouse peritoneal macrophages assessed as inhibition of parasite growth after 72 hrs by Giemsa staining method; assay type: functional, organism-based; settings: Leishmania donovani, 39, 72 h
Method in brief: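 Mouse peritoneal elicited macrophages were seeded on coverslips at 1 × 10^5 cells per well in DMEM with 10% heat-inactivated FBS and left to attach overnight. They were infected overnight with late-log Ld39 promastigotes (parasite:macrophage 20:1) at 37 °C, 5% CO2, then washed. Compounds were applied for 72 h at 37 °C. Giemsa-stained amastigotes per 100 macrophages gave IC50; N = 1−3.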

[3] = Cytotoxicity against mouse Peritoneal macrophages cells after 72 hrs by MTS assay; assay type: cell-based; settings: Peritoneal macrophage cell
Method in brief: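 Primary mouse peritoneal elicited macrophages were seeded at 2 × 10^4 cells per well in DMEM with 10% heat-inactivated FBS. They were exposed to graded doses for 72 h at 37 °C in 5% CO2. Survival was read by MTS/PMS tetrazolium reduction (OD 490 nm) relative to untreated control. The IC50 was the concentration halving OD. Results are mean ± SEM of 1–4 independent experiments.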

[4] = Therapeutic index, ratio of IC50 for mouse Peritoneal macrophages to IC50 for SSG-resistant Leishmania donovani 39 promastigote; settings: read-out: Ratio IC50
Method in brief: (§1)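 Index is PEM cytotoxicity IC50 over promastigote IC50. For PEM, cells were seeded at 2 × 10^4 per well in supplemented DMEM, given graded doses for 72 h at 37 °C, 5% CO2, and read by MTS survival.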

Leishmania donovani [5] = test: Antimicrobial activity against pentamidine-resistant Leishmania donovani AG83PentR50 promastigote assessed as inhibition of parasite growth after 72 hrs by MTS assay; assay type: functional, organism-based; settings: AG83PentR50, 72 h
Method in brief: (§2)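 Promastigotes were grown in Schneider's medium pH 6.9 with 10% heat-inactivated FBS at 27 °C, seeded at 1 × 10^5 per well, and exposed to serial concentrations for 72 h at 27 °C. Compounds were in DMSO (≤1% final) or water. MTS:PMS (20:1) was added for 4 h, then OD490 was read. Survival was % of untreated control; IC50 = concentration halving OD; N = 1−4.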

[6] = Therapeutic index, ratio of IC50 for mouse PEM cells to IC50 for wild-type Leishmania donovani AG83 promastigote; assay type: cell-based; settings: read-out: Ratio IC50; method in brief: as §1
Leishmania donovani [7] = test: Antimicrobial activity against wild-type Leishmania donovani AG83 promastigote assessed as inhibition of parasite growth after 72 hrs by MTS assay; assay type: functional, organism-based; settings: AG83, 72 h
Method in brief: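 Promastigotes were grown in Schneider's medium pH 6.9 with 10% heat-inactivated FBS at 27 °C, seeded at 1 × 10^5 per well, and exposed to serial concentrations for 72 h at 27 °C. Compounds were in DMSO (≤1% final) or water. MTS:PMS (20:1) was added for 4 h, then OD490 was read.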

[8] = Therapeutic index, ratio of IC50 for mouse Peritoneal macrophages to IC50 for SSG-resistant Leishmania donovani 39 amastigote infected in mouse peritoneal macrophages; settings: read-out: Ratio IC50
[9] = Therapeutic index, ratio of IC50 for mouse Peritoneal macrophages to IC50 for pentamidine-resistant Leishmania donovani AG83PentR50 promastigote; settings: read-out: Ratio IC50; method in brief: as §1
Leishmania donovani [10] = test: Antimicrobial activity against SSG-resistant Leishmania donovani 39 promastigote assessed as inhibition of parasite growth after 72 hrs by MTS assay; assay type: functional, organism-based; settings: Leishmania donovani, 39, 72 h; method in brief: as §2
Leishmania donovani [11] = test: Antimicrobial activity against SSG-resistant Leishmania donovani 39 amastigote infected in mouse peritoneal macrophages assessed as inhibition of parasite growth at 5 uM after 3 days by Giemsa staining method; assay type: functional, organism-based
Method in brief: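 Coverslip-grown peritoneal macrophages were infected 24 h at 37 °C with late-log Ld39 promastigotes (20:1), washed, then exposed to 5 μM compound for 3 days at 37 °C, with a DMSO solvent control. Giemsa staining was scored as percentage of macrophages infected and amastigotes per 100 macrophages.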

Leishmania donovani [12] = test: Ratio of isoginkgetin IC50 to compound IC50 for axenically grown Leishmania donovani amastigotes; assay type: functional
[13] = Therapeutic index, ratio of IC50 for rat L6 cells to IC50 for Leishmania donovani; assay type: cell-based; settings: L6 cells (cytotoxicity) versus Leishmania donovani, read-out: Ratio IC50
L6 = test: Cytotoxicity against rat L6 cells; assay type: cell-based

Row | Compound | IC50 (Leishmania donovani [1]) | IC50 (Leishmania donovani [2]) | IC50 [3] | IC50 (Leishmania donovani [7]) | selectivity ratio [8] | IC50 (Leishmania donovani [10]) | further results
1 | O=c1cc(-c2ccc(Oc3c(O)cc(O)c4c(=O)cc(-c5ccc(O)cc5)oc34)cc2)oc2cc(O)cc(O)c12 [LANAROFLAVONE] | 7.2 µM | – | – | – | – | – | –
2 | C[C@@H]1[C@H](O)[C@@H](C)/C=C/C=C/C=C/C=C/C=C/C=C/C=C/[C@H](O[C@@H]2O[C@H](C)[C@@H](O)[C@H](N)[C@@H]2O)C[C@@H]2O[C@](O)(C[C@@H](O)C[C@@H](O)[C@H](O)CC[C@@H](O)C[C@@H](O)CC(=O)O[C@H]1C)C[C@H](O)[C@H]2C(=O)O [AMPHOTERICIN B] | – | 0.062 µM | 7.4 µM | 0.09 µM | 119 | 0.095 µM | IC50 (RAW264.7): 12 µM; selectivity ratio [4]: 77.9; IC50 (Leishmania donovani [5]): 0.051 µM; selectivity ratio [6]: 82.2; selectivity ratio [9]: 145
3 | O=c1cc(-c2ccc(OCCOCCN(CCOCCOc3ccc(-c4cc(=O)c5ccccc5o4)cc3)Cc3ccncc3)cc2)oc2ccccc12 | – | 0.63 µM | > 88 µM | 0.2 µM | > 140 | 0.21 µM | IC50 (RAW264.7): > 100 µM; inhibition (Leishmania donovani [11]): Active; selectivity ratio [4]: > 419; Ratio IC50 (Leishmania donovani [12]): 3; IC50 (Leishmania donovani [5]): 0.13 µM; selectivity ratio [6]: > 440; selectivity ratio [9]: > 677
4 | COc1ccc(-c2cc(=O)c3c(O)cc(O)cc3o2)cc1-c1c(O)cc(O)c2c(=O)cc(-c3ccc(O)cc3)oc12 [BILOBETIN] | 2.7 µM | – | – | – | – | – | –
5 | O=c1cc(-c2ccc(OCCOCCN(CCOCCOc3ccc(-c4cc(=O)c5ccccc5o4)cc3)Cc3ccncc3Br)cc2)oc2ccccc12 | – | > 7.6 µM | > 100 µM | 0.65 µM | > 13.1 | > 50 µM | –
6 | COc1ccc(-c2cc(=O)c3c(O)cc(O)c(-c4cc(-c5cc(=O)c6c(O)cc(O)cc6o5)ccc4OC)c3o2)cc1 [ISOGINKGETIN] | 1.9 µM | – | – | – | – | – | selectivity ratio [13]: 5.8; IC50 (L6): 11 µM
7 | N#Cc1cc(CN(CCOCCOc2ccc(-c3cc(=O)c4ccccc4o3)cc2)CCOCCOc2ccc(-c3cc(=O)c4ccccc4o3)cc2)ccn1 | – | 7.6 µM | > 92 µM | 1.1 µM | > 12.1 | > 50 µM | –
8 | COc1cc(O)c2c(=O)cc(-c3ccc(OC)c(-c4c(O)cc(O)c5c(=O)cc(-c6ccc(O)cc6)oc45)c3)oc2c1 [GINKGETIN] | 2.8 µM | – | – | – | – | – | –

Source: ChEMBL document CHEMBL2169835, “Flavonoid dimers as novel, potent antileishmanial agents” (J Med Chem, 2012)
